This note sets out measurements from ChEMBL document CHEMBL1138564, “Microwave-induced synthesis and anti-microbial activities of 7,10,11,12-tetrahydrobenzo[c]acridin-8(9H)-one derivatives” (2009).

The structures appear in SMILES notation.

Holding throughout (type): functional
For one assay, the system named is Aspergillus niger. Kind of assay: Antimicrobial activity against Aspergillus niger NCIM 902 at 10 ug/disk after 72 hrs by disk diffusion method. Particulars: NCIM 902, 72 h, read-out: DIZ. An outline of the steps: (§1)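 Disc diffusion on Sabouraud's dextrose agar. 100 µl of fungal suspension at 10⁶ CFU/ml is spread on the plate. Discs carry test compounds at two loadings in DMSO; DMSO alone is the negative control. Clotrimazole disc is the positive reference. Plates are incubated at 27 °C for 72 h, and the zone of inhibition diameter is measured.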

In a further assay the test system is Aspergillus flavus. Kind of assay: Antimicrobial activity against Aspergillus flavus NCIM 902 at 10 ug/disk after 72 hrs by disk diffusion method. Particulars: NCIM 535, 72 h, in the assay text read “NCIM 535” for “NCIM 902”, read-out: DIZ. An outline of the steps:
as §1

For another assay, the system named is Rhodotorula mucilaginosa. Kind of assay: Antimicrobial activity against Rhodotorula rubra NCIM 3174 at 10 ug/disk after 72 hrs by disk diffusion method. Particulars: NCIM 3174, 72 h, read-out: DIZ. An outline of the steps: (§2)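 Clotrimazole reference disc at 10 µg/disc. Fungal inoculum of 100 µl at 10⁶ CFU/ml was spread on Sabouraud's dextrose agar and incubated at 27 °C for 72 h. The read-out was inhibition zone diameter.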
A general note: A growth-free zone around the sample is the usual read-out of agar diffusion tests.

A further assay relates to Aspergillus fumigatus. Kind of assay: Antimicrobial activity against Aspergillus fumigatus NCIM 902 at 10 ug/disk after 72 hrs by disk diffusion method. To be noted: NCIM 902, 72 h, read-out: DIZ. An outline of the steps: as §1
A further assay relates to Aspergillus parasiticus. Kind of assay: Antimicrobial activity against Aspergillus parasiticus NCIM 904 at 10 ug/disk after 72 hrs by disk diffusion method. Particulars: NCIM 904, 72 h, read-out: DIZ. An outline of the steps: as §1
For the next assay, the system named is Penicillium chrysogenum. Kind of assay: Antimicrobial activity against Penicillium chrysogenum NCIM 707 at 10 ug/disk after 72 hrs by disk diffusion method. Particulars: NCIM 707, 72 h, read-out: DIZ. An outline of the steps: as §1
The subject of a further assay is Lipomyces lipofer. Kind of assay: Antimicrobial activity against Lipomyces lipofer NCIM 3252 at 10 ug/disk after 72 hrs by disk diffusion method. To be noted: NCIM 3252, 72 h, read-out: DIZ. In a few lines: as §1
Another assay concerns Trichoderma viride. Kind of assay: Antimicrobial activity against Trichoderma viride NCIM 1195 at 10 ug/disk after 72 hrs by disk diffusion method. To be noted: NCIM 1195, 72 h, read-out: DIZ. In a few lines: as §2

Turning to `Clc1ccccc1C(c1ccccc1)(c1ccccc1)n1ccnc1` [CLOTRIMAZOLE], the zone of inhibition at 10 µg/disc in the assay with Aspergillus niger stood at 16 mm; in the assay on Aspergillus flavus, 16 mm; in the assay with Rhodotorula mucilaginosa it was 17 mm; in the assay on Aspergillus fumigatus, 18 mm; in the assay with Aspergillus parasiticus, 18 mm; with Penicillium chrysogenum, 21 mm. Besides, the zone of inhibition at 10 µg/disc in the assay with Lipomyces lipofer was found to be 18 mm; in the assay with Trichoderma viride it was 19 mm.
